Reference: ChEMBL document CHEMBL2434886, “Development of 3,4-dihydroisoquinolin-1(2H)-one derivatives for the Positron Emission Tomography (PET) imaging of σ₂ receptors” (Eur J Med Chem, 2013)

Columns and labels:
[1] = molecular target: Sigma non-opioid intracellular receptor 1 (Cavia porcellus, UniProt Q60492); assay: Displacement of (+)-[3H]-pentazocine from sigma 1 receptor in Dunkin guinea pig brain membranes without cerebellum; format: cell membranes, Membrane
[2] = Displacement of [3H]-DTG from sigma 2 receptor in Wistar Hannover rat liver membranes; format: cell membranes, Membrane
[3] = Selectivity ratio of Ki for sigma 1 receptor in guinea pig brain membranes without cerebellum to Ki for sigma 2 receptor in Wistar Hannover rat liver membranes; format: cell membranes; details: Membrane
[4] = molecular target: 5-hydroxytryptamine receptor 7 (Homo sapiens, UniProt P34969); assay: Displacement of [3H]-5-CT from human recombinant 5-HT7 receptor expressed in CHO-K1 cells after 120 mins; format: cell-based
5-hydroxytryptamine receptor 7, sequence (P34969 whole entry): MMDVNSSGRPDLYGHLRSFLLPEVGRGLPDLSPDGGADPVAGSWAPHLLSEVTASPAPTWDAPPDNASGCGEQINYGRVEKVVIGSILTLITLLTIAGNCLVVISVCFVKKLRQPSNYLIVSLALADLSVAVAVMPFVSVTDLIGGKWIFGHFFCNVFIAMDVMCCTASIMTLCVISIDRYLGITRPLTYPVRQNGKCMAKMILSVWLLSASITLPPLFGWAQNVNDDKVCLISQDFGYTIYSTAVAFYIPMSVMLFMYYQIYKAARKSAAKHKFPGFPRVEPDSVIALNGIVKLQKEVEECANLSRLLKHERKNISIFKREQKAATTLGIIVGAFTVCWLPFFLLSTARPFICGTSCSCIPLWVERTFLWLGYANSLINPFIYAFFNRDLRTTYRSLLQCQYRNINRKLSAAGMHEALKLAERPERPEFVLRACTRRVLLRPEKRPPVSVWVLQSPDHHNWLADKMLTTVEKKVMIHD

Caco-2 = assay: Efflux ratio of apparent permeability from apical to basolateral side over basolateral to apical side in human Caco2 cells at 1 to 100 uM after 120 mins; format: ADME, cell-based; details: caco-2, 2 h
[5] = molecular target: T1, Adrenergic receptor alpha-1 (Rattus norvegicus, UniProt P15823+P23944+P43140); assay: Displacement of [3H]-prazosin from alpha1 adrenoceptor in Wistar Hannover rat cerebral cortex membranes after 50 mins; format: cell membranes, Membrane
T1 sequence (P15823 whole entry): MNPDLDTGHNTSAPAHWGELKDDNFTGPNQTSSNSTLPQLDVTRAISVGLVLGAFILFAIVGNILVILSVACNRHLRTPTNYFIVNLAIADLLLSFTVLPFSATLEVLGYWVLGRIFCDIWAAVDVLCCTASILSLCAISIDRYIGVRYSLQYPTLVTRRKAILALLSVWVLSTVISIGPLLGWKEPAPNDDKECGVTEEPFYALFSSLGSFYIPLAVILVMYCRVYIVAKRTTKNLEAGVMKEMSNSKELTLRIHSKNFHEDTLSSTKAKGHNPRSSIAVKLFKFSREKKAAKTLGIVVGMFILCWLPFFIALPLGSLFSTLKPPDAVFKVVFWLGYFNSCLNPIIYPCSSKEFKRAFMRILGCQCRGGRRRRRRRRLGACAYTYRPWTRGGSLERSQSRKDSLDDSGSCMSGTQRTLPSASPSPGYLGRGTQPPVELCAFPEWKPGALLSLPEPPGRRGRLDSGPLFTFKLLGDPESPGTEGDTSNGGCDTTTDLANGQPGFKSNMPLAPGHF
T1 sequence (P23944 whole entry): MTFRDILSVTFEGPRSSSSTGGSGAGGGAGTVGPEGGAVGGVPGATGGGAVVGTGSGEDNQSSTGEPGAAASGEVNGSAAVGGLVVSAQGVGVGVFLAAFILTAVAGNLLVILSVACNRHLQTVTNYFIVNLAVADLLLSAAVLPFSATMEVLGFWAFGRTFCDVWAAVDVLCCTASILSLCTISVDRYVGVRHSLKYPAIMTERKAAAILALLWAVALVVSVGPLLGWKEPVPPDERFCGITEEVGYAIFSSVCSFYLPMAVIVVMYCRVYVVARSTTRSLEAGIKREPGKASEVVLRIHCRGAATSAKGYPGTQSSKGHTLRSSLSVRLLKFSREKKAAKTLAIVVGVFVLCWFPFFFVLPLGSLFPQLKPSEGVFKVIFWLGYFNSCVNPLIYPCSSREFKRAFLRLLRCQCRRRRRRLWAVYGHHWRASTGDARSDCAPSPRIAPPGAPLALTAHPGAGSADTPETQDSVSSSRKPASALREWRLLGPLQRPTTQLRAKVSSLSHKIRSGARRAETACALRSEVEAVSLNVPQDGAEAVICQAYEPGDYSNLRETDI
T1 sequence (P43140 whole entry): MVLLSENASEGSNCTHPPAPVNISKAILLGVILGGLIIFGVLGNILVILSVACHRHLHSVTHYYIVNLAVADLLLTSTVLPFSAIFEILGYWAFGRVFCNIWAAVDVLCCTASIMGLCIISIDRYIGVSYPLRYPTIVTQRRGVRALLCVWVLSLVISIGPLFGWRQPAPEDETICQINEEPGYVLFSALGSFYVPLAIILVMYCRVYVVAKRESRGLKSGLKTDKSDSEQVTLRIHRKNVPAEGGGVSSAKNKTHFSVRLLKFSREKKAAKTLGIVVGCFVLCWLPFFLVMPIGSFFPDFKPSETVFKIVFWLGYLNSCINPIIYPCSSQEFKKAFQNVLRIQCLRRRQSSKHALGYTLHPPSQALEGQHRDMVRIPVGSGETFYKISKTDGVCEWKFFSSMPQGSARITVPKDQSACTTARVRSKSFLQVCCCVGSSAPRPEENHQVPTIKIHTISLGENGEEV
Summary of the method: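 Rat cerebral cortex membranes ([…]) with 1 nM [3H]-prazosin in 50 mM Tris-HCl pH 7.4, 120 mM NaCl, 5 mM KCl, 5 mM CaCl2, 1 mM MgCl2, plus varied drug concentrations. Incubated 50 min at 25 °C, filtered on PEI-soaked GF/C. Nonspecific binding with 10 phentolamine.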

[6] = molecular target: T2, 5-hydroxytryptamine receptor 1A (Homo sapiens, UniProt P08908); assay: Displacement of [3H]-8-OH-DPAT from human recombinant 5-HT1A receptor expressed in HEK293-EBNA cells after 120 mins; format: cell-based
T2 sequence (P08908 whole entry): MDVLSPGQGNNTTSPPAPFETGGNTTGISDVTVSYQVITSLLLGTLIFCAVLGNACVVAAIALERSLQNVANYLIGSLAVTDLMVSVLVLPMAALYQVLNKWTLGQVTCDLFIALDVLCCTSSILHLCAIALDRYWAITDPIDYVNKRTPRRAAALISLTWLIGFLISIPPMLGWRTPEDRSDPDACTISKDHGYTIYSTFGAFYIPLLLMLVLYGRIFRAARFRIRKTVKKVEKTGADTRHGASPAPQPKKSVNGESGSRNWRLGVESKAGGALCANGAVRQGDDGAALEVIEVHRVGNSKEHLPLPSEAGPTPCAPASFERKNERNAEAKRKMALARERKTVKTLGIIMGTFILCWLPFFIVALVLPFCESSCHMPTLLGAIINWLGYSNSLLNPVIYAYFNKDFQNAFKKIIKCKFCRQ
Summary of the method: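 HEK293-EBNA membranes ([…] protein) stably expressing human 5-HT1A, 1.0 nM [3H]-8-OH-DPAT, test compound 0.1 nM to 10 mM. Buffer 50 mM Tris-HCl pH 7.4, 5 mM MgSO4. Incubated 120 min at 37 °C, filtered on PEI-soaked GF/C. Nonspecific binding with 10 mM 5-HT.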

[7] = molecular target: ATP-dependent translocase ABCB1 (Homo sapiens, UniProt P08183); assay: Activity at human MDR1 expressed in MDCK cells assessed as Calcein-AM uptake after 30 mins by fluorescence assay; format: ADME, cell-based
ATP-dependent translocase ABCB1, sequence (P08183 whole entry): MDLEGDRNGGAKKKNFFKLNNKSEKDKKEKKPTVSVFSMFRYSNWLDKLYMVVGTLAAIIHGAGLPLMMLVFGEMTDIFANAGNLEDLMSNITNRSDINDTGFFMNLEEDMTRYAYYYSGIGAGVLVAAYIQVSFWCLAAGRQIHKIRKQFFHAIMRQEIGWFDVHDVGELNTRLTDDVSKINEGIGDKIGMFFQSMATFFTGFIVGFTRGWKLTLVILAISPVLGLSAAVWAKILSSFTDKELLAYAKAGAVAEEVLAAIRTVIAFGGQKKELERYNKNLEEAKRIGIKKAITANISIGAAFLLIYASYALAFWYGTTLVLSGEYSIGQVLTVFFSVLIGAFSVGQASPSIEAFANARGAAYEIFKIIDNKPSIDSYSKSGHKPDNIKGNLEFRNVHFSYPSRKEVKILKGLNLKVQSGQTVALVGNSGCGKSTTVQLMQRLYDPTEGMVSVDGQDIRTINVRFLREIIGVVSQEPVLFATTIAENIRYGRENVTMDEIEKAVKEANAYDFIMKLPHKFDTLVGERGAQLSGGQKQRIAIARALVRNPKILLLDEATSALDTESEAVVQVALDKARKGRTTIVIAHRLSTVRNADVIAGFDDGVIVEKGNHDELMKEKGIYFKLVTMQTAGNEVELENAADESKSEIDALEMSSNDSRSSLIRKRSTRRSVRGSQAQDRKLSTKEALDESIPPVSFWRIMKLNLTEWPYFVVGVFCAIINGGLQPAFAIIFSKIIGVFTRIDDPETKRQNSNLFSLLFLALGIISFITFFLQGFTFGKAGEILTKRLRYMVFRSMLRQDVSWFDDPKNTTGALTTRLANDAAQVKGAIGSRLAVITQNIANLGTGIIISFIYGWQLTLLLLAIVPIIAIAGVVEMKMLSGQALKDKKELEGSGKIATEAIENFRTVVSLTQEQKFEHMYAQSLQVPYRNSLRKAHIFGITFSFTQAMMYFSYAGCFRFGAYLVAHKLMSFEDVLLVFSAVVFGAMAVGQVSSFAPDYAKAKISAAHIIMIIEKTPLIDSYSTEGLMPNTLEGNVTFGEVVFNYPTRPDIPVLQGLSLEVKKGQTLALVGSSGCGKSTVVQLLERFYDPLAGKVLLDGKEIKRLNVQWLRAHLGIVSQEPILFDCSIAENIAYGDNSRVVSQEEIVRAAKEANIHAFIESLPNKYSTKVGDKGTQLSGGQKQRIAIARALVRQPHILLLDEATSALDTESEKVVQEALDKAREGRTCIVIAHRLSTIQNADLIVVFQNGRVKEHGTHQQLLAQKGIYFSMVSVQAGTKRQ
Summary of the method: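 P-gp interaction measured with the Calcein-AM assay in MDCK-MDR1 cells, which overexpress P-gp.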

Cerebral cortex [8] = assay: Drug uptake in cerebral cortex of Wistar rat at 47 MBq, iv up to 90 mins by PET analysis; format: ADME, organism-based; details: in vivo, 1.5 h
Summary of the method: (§1)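 Male Wistar rat under isoflurane given 47 MBq (0.8 nmol) [18F]-tracer via tail vein. Head scanned 0–90 min by list-mode PET, then CT. Blocking rat received 1 mg/kg haloperidol iv just before tracer (34 MBq). 2D-OSEM reconstruction with no attenuation correction. ROI analysis gives SUV (Bq/cm3 per injected Bq/g).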

Brain [9] = assay: Drug uptake in Wistar rat brain slices after 45 mins by autoradiography in presence of 90 uM of haloperidol; format: ADME, tissue-based
Summary of the method: (§2)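 Horizontal 20 µm cryosections of male Wistar rat brain, thawed 30 min, pre-incubated 10 min at 4 °C in 50 mM Tris-HCl pH 7.4. Incubated 45 min at rt with 9 nM [18F]-tracer in Tris-HCl/1% BSA (n = 4), alone or with blocker. Washed, air-dried, phosphor-imaged after 15 min exposure.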

Hippocampus = assay: Drug uptake in Wistar rat hippocampus after 45 mins by autoradiography; format: ADME, tissue-based; summary of the method: as §2
[10] = Drug uptake in olfactory of Wistar rat at 47 MBq, iv up to 90 mins by PET analysis in presence of haloperidol; format: ADME, organism-based; details: in vivo, 1.5 h
[11] = Drug uptake in olfactory of Wistar rat at 47 MBq, iv up to 90 mins by PET analysis; format: ADME, organism-based; details: in vivo, 1.5 h; summary of the method: as §1
Bone = assay: Drug uptake in bone of Wistar rat at 47 MBq, iv up to 90 mins by PET analysis; format: ADME, organism-based, Bone element; details: in vivo, 1.5 h; summary of the method: as §1
Brain [12] = assay: Drug uptake in Wistar rat brain slices after 45 mins by autoradiography in presence of 0.9 uM of unlabelled 2-(3-(6,7-Dimethoxy-3,4-dihydroisoquinolin-2(1H)-yl)propyl)-5-(2-fluoroethoxy)-3,4-dihydroisoquinolin-1(2H)-one; format: ADME, tissue-based; summary of the method: as §2
Cerebellum [13] = assay: Drug uptake in Wistar rat cerebellum after 45 mins by autoradiography; format: ADME, tissue-based; summary of the method: as §2
Cerebral cortex [14] = assay: Drug uptake in Wistar rat cerebral cortex after 45 mins by autoradiography; format: ADME, tissue-based; summary of the method: as §2
Cerebellum [15] = assay: Drug uptake in cerebellum of Wistar rat at 47 MBq, iv up to 90 mins by PET analysis in presence of haloperidol; format: ADME, organism-based; details: in vivo, 1.5 h
Cerebellum [16] = assay: Drug uptake in cerebellum of Wistar rat at 47 MBq, iv up to 90 mins by PET analysis; format: ADME, organism-based; details: in vivo, 1.5 h; summary of the method: as §1
Cerebral cortex [17] = assay: Drug uptake in cerebral cortex of Wistar rat at 47 MBq, iv up to 90 mins by PET analysis in presence of haloperidol; format: ADME, organism-based; details: in vivo, 1.5 h

Sigma non-opioid intracellular receptor 1, sequence (Q60492 whole entry): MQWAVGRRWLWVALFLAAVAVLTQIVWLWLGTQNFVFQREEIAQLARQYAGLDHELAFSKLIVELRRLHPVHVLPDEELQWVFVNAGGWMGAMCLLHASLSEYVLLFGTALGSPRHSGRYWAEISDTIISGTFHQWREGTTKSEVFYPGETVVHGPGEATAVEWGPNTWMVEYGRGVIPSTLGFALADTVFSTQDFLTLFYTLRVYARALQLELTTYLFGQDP

| Ki [1] | Ki [2] | Ratio Ki [3] | SMILES | further results |
| --- | --- | --- | --- | --- |
| 2.44 µM | 0.00424 µM | 574 | COc1cc2c(cc1OC)CN(CCCN1CCc3c(OC)cccc3C1=O)CC2 |  |
| 3.1 µM | 0.00924 µM | 330 | COc1cc2c(cc1OC)CN(CCCN1CCc3c(OCCF)cccc3C1=O)CC2 | Ki [4]: > 1 µM; Ratio (Caco-2): 2.58; Ki [5]: 0.764 µM; Ki [6]: > 1 µM; EC50 [7]: 5 µM |
| 1.63 µM | 0.0163 µM | 101 | COc1cc2c(cc1OC)CN(CCCN1CCc3cccc(OC)c3C1=O)CC2 |  |
| 0.402 µM | 0.00574 µM | 70 | COc1ccc2c(c1)CCN(CCCN1CCc3cc(OC)c(OC)cc3C1)C2=O |  |

The remaining lines, values behind:

| SMILES | Ki [1] | Ki [2] | Ratio Ki [3] | further results |
| --- | --- | --- | --- | --- |
| COc1cc2c(cc1OC)CN(CCCN1CCc3cc(F)ccc3C1=O)CC2 | 0.311 µM | 0.00356 µM | 87 |  |
| COc1cc2c(cc1OC)CN(CCCN1CCc3c(OCC[18F])cccc3C1=O)CC2 |  |  |  | Drug uptake (Cerebral cortex [8]): Active; Drug uptake (Brain [9]): Not Active; Drug uptake (Hippocampus): Active; Drug uptake [10]: Not Active; Drug uptake [11]: Active; Drug uptake (Bone): Not Active; Drug uptake (Brain [12]): Not Active; Drug uptake (Cerebellum [13]): Active; Drug uptake (Cerebral cortex [14]): Active; Drug uptake (Cerebellum [15]): Not Active; Drug uptake (Cerebellum [16]): Active; Drug uptake (Cerebral cortex [17]): Not Active |
| COc1cc2c(cc1OC)CN(CC/C=C1\CCCc3c(OC)cccc31)CC2 |  |  |  | EC50 [7]: 1.1 µM |
| COc1cc2c(cc1OC)CN(CCCN1CCc3cc(OC)c(OC)cc3C1=O)CC2 | 2.57 µM | 0.0201 µM | 127 |  |
